Reference: ChEMBL document CHEMBL4118153, “Exploiting polarity and chirality to probe the Hsp90 C-terminus” (Bioorg Med Chem, 2018)
Activity calls are given as the source filed them. No cut-off for these calls is given here.

Legend:
[1] = target: T1, Heat shock protein HSP90 (Homo sapiens, UniProt P07900+P08238); assay: Inhibition of Hsp90 C-terminal domain in human MCF7 cells assessed as effect on heat shock response-induced Hsp90 level at 0.5 to 5 fold antiproliferative EC50 after 24 hrs by Western blot analysis; type: cell-based; details: mcf7, 24 h
Summary of the method: (§1)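 MCF-7 cells, cultured as for proliferation, were treated for 24 h with compound in DMSO (1% final) or DMSO vehicle. Cells were harvested in cold PBS and lysed on ice for 1 h in RIPA with 1 mM PMSF, 2 mM orthovanadate and protease inhibitors. Lysates were cleared at 14000g, quantified by BCA, and 20 μg protein was run reducing, blotted to nitrocellulose and probed with specific antibodies plus HRP secondary, with chemiluminescent detection.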

[2] = target: T1, Heat shock protein HSP90; assay: Inhibition of Hsp90 C-terminal domain in human MCF7 cells assessed as effect on heat shock response-induced Hsp70 level at 0.5 to 5 fold antiproliferative EC50 after 24 hrs by Western blot analysis; type: cell-based; details: mcf7, 24 h; summary of the method: as §1
[3] = target: T1, Heat shock protein HSP90; assay: Inhibition of Hsp90 C-terminal domain in human MCF7 cells assessed as induction of CDK6 degradation at 0.5 to 5 fold antiproliferative EC50 after 24 hrs by Western blot analysis; type: cell-based; summary of the method: as §1
[4] = target: T1, Heat shock protein HSP90; assay: Inhibition of Hsp90 C-terminal domain in human MCF7 cells assessed as induction of ERalpha degradation at 0.5 to 5 fold antiproliferative EC50 after 24 hrs by Western blot analysis; type: cell-based; summary of the method: as §1
[5] = target: T1, Heat shock protein HSP90; assay: Inhibition of Hsp90 C-terminal domain in human MCF7 cells assessed as induction of Her2 degradation at 0.5 to 5 fold antiproliferative EC50 after 24 hrs by Western blot analysis; type: cell-based; summary of the method: as §1
[6] = test system: MCF7; assay: Antiproliferative activity against human MCF7 cells after 72 hrs by MTS/PMS assay; type: functional, cell-based; details: MCF7, 72 h
Summary of the method: (§2)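 Cells were grown in 1:1 Advanced DMEM/F12 with non-essential amino acids, 2 mM L-glutamine, penicillin/streptomycin and 10% FBS at 37 °C, 5% CO2. They were seeded at 2000/well and left to attach overnight, then exposed to serial compound dilutions (1% DMSO final) for 72 h. Viable cells were read with an […] proliferation kit and normalized to 1% DMSO controls (100%). IC50 came from separate triplicate experiments.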

[7] = test system: SK-BR-3; assay: Antiproliferative activity against human SKBR3 cells after 72 hrs by MTS/PMS assay; type: functional, cell-based; details: SK-BR-3, 72 h; summary of the method: as §2
[8] = test system: SK-BR-3; assay: Antiproliferative activity against human SKBR3 cells; type: functional, cell-based; summary of the method: as §2

Q: How did the “inhibition (INH)” value [1] turn out when `COc1cccc(-c2cc(C(=O)Nc3cc4ccc(O[C@H]5CC[C@H](N(C)C)CC5)c(C)c4oc3=O)ccc2OC)c1` was run?
A: Not Active

Q: What about the “inhibition (INH)” value [2] of the same compound?
A: Not Active

Q: And the inhibition [3]?
A: Active

Q: What about the inhibition [4] of the same compound?
A: Active

Q: And the inhibition [5]?
A: Active

Q: Which EC50 [6] does the source give for `COc1cccc(-c2cc(C(=O)Nc3cc4ccc(OC5CCN(CCO)CC5)c(C)c4oc3=O)ccc2OC)c1` here?
A: 1.9 µM

Q: What about the EC50 [7] of the same compound?
A: 2.1 µM

Q: How did the EC50 [8] turn out when `CO[C@@H]1[C@@H](OC(N)=O)[C@@H](O)[C@H](Oc2ccc3c(O)c(NC(=O)c4ccc(O)c(CC=C(C)C)c4)c(=O)oc3c2C)OC1(C)C` [NOVOBIOCIN] was run?
A: 700 µM

Q: Which “inhibition (INH)” value [1] does the source give for `COc1cccc(-c2cc(C(=O)Nc3cc4ccc(O[C@H]5CC[C@@H](N)CC5)c(C)c4oc3=O)ccc2OC)c1` here?
A: Not Active

Q: What about the “inhibition (INH)” value [2] of the same compound?
A: Not Active

Q: And the inhibition [3]?
A: Active

Q: And the inhibition [4]?
A: Active

Q: What about the inhibition [5] of the same compound?
A: Active

Q: What does the source list for `COCCN1CCC(Oc2ccc([C@H]3CC[C@H](NC(=O)c4ccc(OC)c(-c5cccc(OC)c5)c4)CC3)cc2)CC1`?
A: EC50 [6]: 0.52 µM; EC50 [7]: 0.363 µM

Q: Which results are given for `COc1cccc(-c2cc(C(=O)Nc3cc4ccc(OC5CCCN(CCO)C5)c(C)c4oc3=O)ccc2OC)c1` (stereo not drawn)?
A: EC50 [6]: 2.66 µM; EC50 [7]: 1.7 µM

Q: Which EC50 [6] does the source give for `COCCN1CCC(Oc2ccc3cc(NC(=O)c4ccc(OC)c(-c5cccc(OC)c5)c4)c(=O)oc3c2C)CC1` here?
A: 2.1 µM

Q: And the EC50 [7]?
A: 4 µM

Q: With `COc1cccc(-c2cc(C(=O)N[C@H]3CC[C@H](c4ccc(OC5CCN(CCO)CC5)cc4)CC3)ccc2OC)c1` as the compound, how does the EC50 [6] read?
A: 0.38 µM

Q: What about the EC50 [7] of the same compound?
A: 0.285 µM

Q: How did the EC50 [6] turn out when `COc1cccc(-c2cc(C(=O)N[C@H]3CC[C@H](c4ccc(OC5CCCN(CCO)C5)cc4)CC3)ccc2OC)c1` (stereo partly drawn) was run?
A: 0.625 µM

Q: What about the EC50 [7] of the same compound?
A: 0.45 µM

Q: How did the EC50 [6] turn out when `COCCN1CCCC(Oc2ccc3cc(NC(=O)c4ccc(OC)c(-c5cccc(OC)c5)c4)c(=O)oc3c2C)C1` (stereo not drawn) was run?
A: 13.3 µM

Q: And the EC50 [7]?
A: 7 µM

Q: What does the source list for `COc1cccc(-c2cc(C(=O)Nc3cc4ccc(O[C@H]5CC[C@H](N)CC5)c(C)c4oc3=O)ccc2OC)c1`?
A: inhibition (INH) [1]: Not Active; inhibition (INH) [2]: Not Active; inhibition [3]: Active; inhibition [4]: Active; inhibition [5]: Active

Q: `COc1cccc(-c2cc(C(=O)Nc3cc4ccc(O[C@@H]5OC(C)(C)[C@H](OC)[C@@H](O)[C@H]5O)c(C)c4oc3=O)ccc2OC)c1` was tested. Which EC50 [8] did it give?
A: 7 µM

Q: With `COCCN1CCCC(Oc2ccc([C@H]3CC[C@H](NC(=O)c4ccc(OC)c(-c5cccc(OC)c5)c4)CC3)cc2)C1` (stereo partly drawn) as the compound, how does the EC50 [6] read?
A: 3 µM

Q: What about the EC50 [7] of the same compound?
A: 0.9 µM
